TCR CD3 inh – blocks the human TCR-CD3 interaction | inhibition, % at 9.4 µM | TAMRA-labeled TCR probe fluorescence, biochemical | AID 651800 | hit rate 0.37% among 360,000; in the data active = inhibition above about 19%;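 note: recombinant mutant TCR 2C K166C tagged with TAMRA read by polarization; 0% = receptor in buffer alone and 100% = receptor with positive control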
mABHD4 FP – inhibitors of mouse ABHD4. hit rate 0.54% among 370,000. inhibition, % at 8.92 µM. Q8VD66. purified mABHD4, FP-Rh probe fluorescence polarization;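 active = inhibition exceeding the mean over every tested compound plus 3 SD, cut at about 30% in these data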;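 note: 0% = plate median of compound wells and 100% = S159A mutant with DMSO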
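Assay system: mABHD4 protein; medium: HEPES pH 7.0, NaCl, Pluronic buffer; dosing: 8.92 µM, single dose; schedule: 45 min + 60 min at 25 °C; signal: FP readout, ex 525 nm / em 598 nm; read-out: normalized percent inhibition of probe labeling; repeats: single replicate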
HTRA1 inh – blocks human HTRA1 serine peptidase. Q92743. recombinant HTRA1, FP-rhodamine activity-based probe, fluorescence polarization. inhibition, % at 5.96 µM. hit rate 0.5% among 340,000; in the data active = inhibition above about 36%;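 note: 0% = enzyme with DMSO and 100% = wells lacking enzyme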
DDE Tn6 FP inh – disrupts Tn6 cyclic peptide binding to fibrin D-Dimer-E complex | Fibrin DD(E) TRITC-Tn6 fluorescence polarization displacement | inhibition, % at 8.3 µM | hit rate 0.21% among 370,000 | AID 720509;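 active = inhibition above a per-campaign cutoff: mean of compounds within control limits plus 3 SD, cut at about 15% in these data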;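 note: 0% = median of all compound wells on the plate and 100% = blocking peptide control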
Target sequence (P02675 whole entry, looked up): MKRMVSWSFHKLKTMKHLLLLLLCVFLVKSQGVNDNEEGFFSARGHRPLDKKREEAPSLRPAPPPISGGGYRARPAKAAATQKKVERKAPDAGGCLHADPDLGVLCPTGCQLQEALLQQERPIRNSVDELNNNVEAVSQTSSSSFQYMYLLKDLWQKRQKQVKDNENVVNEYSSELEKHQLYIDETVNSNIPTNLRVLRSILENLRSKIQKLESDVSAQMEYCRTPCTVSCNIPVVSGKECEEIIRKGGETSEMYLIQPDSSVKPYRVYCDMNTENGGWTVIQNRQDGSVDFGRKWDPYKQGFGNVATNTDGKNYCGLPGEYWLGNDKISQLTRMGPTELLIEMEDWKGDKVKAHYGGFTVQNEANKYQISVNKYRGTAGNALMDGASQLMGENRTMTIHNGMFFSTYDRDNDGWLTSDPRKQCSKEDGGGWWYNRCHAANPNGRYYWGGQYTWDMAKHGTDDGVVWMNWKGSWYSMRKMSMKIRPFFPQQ
Tn7 DDE FP – disrupts Tn7 cyclic peptide binding to fibrin D-Dimer-E complex | inhibition, % at 8.3 µM | hit rate 0.13% among 370,000 | FP displacement of FITC-Tn7 peptide from fibrin DD(E); 0% = median of compound wells per plate | P02675;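 active = inhibition above the mean of compounds falling within the control limits plus 3 SD of them, cut at about 14% in these data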;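 note: 0% = plate median of compound wells and 100% = 10 µM Aha-Tn7 peptide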
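Measure: % inhibition scaled between sample-field median and high-control FP; Test system: human fibrin DD(E); Quantity: 2 µM final DD(E) protein; Doses: one dose, 8.3 µM nominal; Schedule: compound with protein 10 min, then 3 h after probe, room temperature; Detection: fluorescence polarization; Medium: Tris buffer with calcium and detergent, pH 7.8.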
Tn6 DDE ctr – DD(E)-Tn6 binding inhibition, counter-screen; shares compounds with DDE Tn6 FP inh; Fibrin DD(E), TRITC-Tn6 fluorescence polarization displacement; 0% = median of compound wells, not DMSO; inhibition, % at 8.3 µM; hit rate 2% among 680;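 active = inhibition above the mean of test compounds lying between the control limits plus 3 SD of those, cut at about 14% in these data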;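 note: 0% = median of compound wells and 100% = wells with Aha-Tn7 blocking peptide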
DDE Tn6 confirm – DD(E)-Tn6 binding inhibition, FP confirmation. hit rate 10% among 680. shares compounds with DDE Tn6 FP inh. inhibition, % at 8.3 µM. FP displacement of TRITC-Tn6 peptide from DD(E); 0% = per-plate median of test wells;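 active = inhibition above the mean of compounds lying within the control limits plus 3 SD, cut at about 16% in these data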;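 note: 100% = high control wells holding a competing inhibitor peptide at 10 µM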
Active calls of the source: *. This is a sample that favours compounds with a hit; in the whole collection about 1.3% have one here.

`COc1ccc(NC(=O)C(NS(=O)(=O)c2ccc3c(c2)CCCN3C(C)=O)C(C)C)c(OC)c1` (stereo unspecified) gave TCR CD3 inh 9, mABHD4 FP 0, HTRA1 inh 10, DDE Tn6 FP inh 2 and Tn7 DDE FP -5.
CC(NC(=O)/C(C#N)=C/c1ccc(Cl)c([N+](=O)[O-])c1)c1ccccc1 (stereo unspecified) was read as TCR CD3 inh -5, mABHD4 FP 6, DDE Tn6 FP inh -3 and Tn7 DDE FP 0.
`O=C1/C(=C\c2cc([N+](=O)[O-])ccc2O)SC(=S)N1Cc1ccc(Cl)cc1` gave TCR CD3 inh -37, mABHD4 FP -127, HTRA1 inh -85, DDE Tn6 FP inh 17*, Tn7 DDE FP -12, Tn6 DDE ctr -24 and DDE Tn6 confirm -1.
Screening CCn1c(=O)cc(SCC(=O)Nc2ccc3c(c2)OCO3)c2ccccc21 returned HTRA1 inh -6.
CC(=O)N1CCN(C(=O)CCNS(=O)(=O)c2ccc(Br)cc2)CC1 was read as TCR CD3 inh 0, mABHD4 FP -2, HTRA1 inh -2, DDE Tn6 FP inh 18*, Tn7 DDE FP 0, Tn6 DDE ctr 0 and DDE Tn6 confirm -4.
For COc1ccc(CNC(=O)Nc2cc(C)cc(C)c2)cc1 the results were TCR CD3 inh -6, mABHD4 FP 0, HTRA1 inh -14, DDE Tn6 FP inh 4 and Tn7 DDE FP 0.
Screening O=[N+]([O-])/C(C(=C(Cl)Cl)N1CCN(Cc2ccccc2)CC1)=C1\NCCN1Cc1ccc(Cl)nc1 returned TCR CD3 inh 4, mABHD4 FP 0, HTRA1 inh 0, DDE Tn6 FP inh 4 and Tn7 DDE FP -2.
Screening CC(=O)N1CCc2cc(S(=O)(=O)NCCC(=O)NCc3ccccc3)ccc21 returned mABHD4 FP 5, DDE Tn6 FP inh 18*, Tn7 DDE FP 1, Tn6 DDE ctr 1 and DDE Tn6 confirm 0.
O=C(OCC(=O)N1CCCCC1)c1cc2ccccc2cc1O was read as TCR CD3 inh -5, mABHD4 FP -4, HTRA1 inh -6, DDE Tn6 FP inh -3 and Tn7 DDE FP -6.
CC(=O)Nc1nc2cc3c(cc2s1)OCO3 was read as TCR CD3 inh 1, mABHD4 FP 4, HTRA1 inh 0, DDE Tn6 FP inh 16*, Tn7 DDE FP 5, Tn6 DDE ctr 4 and DDE Tn6 confirm 4.
`CCc1ccc(OCC(=O)Nc2ccc3oc(=O)ccc3c2)cc1` gave TCR CD3 inh 5, mABHD4 FP -4, HTRA1 inh -9, DDE Tn6 FP inh 17*, Tn7 DDE FP 6, Tn6 DDE ctr 5 and DDE Tn6 confirm -2.
C=C[C@@H]1c2ccccc2N(S(=O)(=O)c2ccc(C)cc2)[C@H](c2ccccc2)C1(C#N)C#N was read as TCR CD3 inh -1, mABHD4 FP -3, HTRA1 inh -4, DDE Tn6 FP inh -6 and Tn7 DDE FP -3.
Screening O=C(c1cccc(NC2=NC3CS(=O)(=O)CC3S2)c1)N1CCN(c2ccc(F)cc2)CC1 (stereo unspecified) returned TCR CD3 inh -2, mABHD4 FP 0, HTRA1 inh -1, DDE Tn6 FP inh -6 and Tn7 DDE FP -4.
`Cc1cc(C)c(NC(=O)COC(=O)c2cccc3c2C(=O)c2ccccc2C3=O)c(C)c1` gave TCR CD3 inh 1, mABHD4 FP 11, HTRA1 inh 1, DDE Tn6 FP inh -7 and Tn7 DDE FP -2.
For O=C(NCC1CCCO1)c1sc(=S)n2c1[nH]c(=O)c1ccc(C(=O)N3CCCCC3)cc12 (stereo unspecified) the results were TCR CD3 inh 2, mABHD4 FP 24, HTRA1 inh 8, DDE Tn6 FP inh -3 and Tn7 DDE FP 3.
For O=C(COC(=O)C1CC1)Nc1ccc(OC(F)F)cc1 the results were TCR CD3 inh 3, mABHD4 FP 4, HTRA1 inh -1, DDE Tn6 FP inh 15*, Tn7 DDE FP 6, Tn6 DDE ctr -2 and DDE Tn6 confirm -5.
`O=C(NCCNS(=O)(=O)c1ccc(C(F)(F)F)cc1)N1CCOCC1` gave TCR CD3 inh 4, mABHD4 FP 2, HTRA1 inh -2, DDE Tn6 FP inh 1 and Tn7 DDE FP 0.
Screening CC(=O)Nc1ccc(N2CCN(c3ccc(F)cc3)CC2)cc1 returned TCR CD3 inh 2, mABHD4 FP -4, HTRA1 inh 3, DDE Tn6 FP inh 1 and Tn7 DDE FP 2.
CCN1CCN(c2ccc(S(=O)(=O)N3CCCCC3)cc2NC(=O)/C=C/c2cccc(OC)c2OC)CC1 was read as TCR CD3 inh 6, mABHD4 FP 9, HTRA1 inh -12, DDE Tn6 FP inh 16*, Tn7 DDE FP 10, Tn6 DDE ctr -5 and DDE Tn6 confirm -8.
COc1ccc(NC(=O)CC(C)(C)C)c([N+](=O)[O-])c1 was read as TCR CD3 inh 1, mABHD4 FP -4, HTRA1 inh 1, DDE Tn6 FP inh 16*, Tn7 DDE FP 5, Tn6 DDE ctr 5 and DDE Tn6 confirm 2.
`Oc1ccccc1C1CC(c2cccs2)=NC(c2cccc(Br)c2)N1` (stereo unspecified) gave TCR CD3 inh -5, mABHD4 FP -4, HTRA1 inh -24, DDE Tn6 FP inh 105*, Tn7 DDE FP 6, Tn6 DDE ctr 6 and DDE Tn6 confirm -6.
Screening CCOC(=O)N/N=C/c1ccc(N(CC)CC)cc1O returned TCR CD3 inh -4, mABHD4 FP 7, HTRA1 inh 0, DDE Tn6 FP inh 5 and Tn7 DDE FP 3.
Screening CCOc1ccc(S(=O)(=O)N(CC(=O)NCc2cccnc2)c2ccc(F)cc2)cc1 returned TCR CD3 inh 3, mABHD4 FP 1, HTRA1 inh 1, DDE Tn6 FP inh 18*, Tn7 DDE FP 3, Tn6 DDE ctr -3 and DDE Tn6 confirm -3.
Screening CCOc1cc(C2C(C#N)=C(N)OC3=C2C(=O)CC(C)(C)C3)cc([N+](=O)[O-])c1O (stereo unspecified) returned TCR CD3 inh -5, mABHD4 FP 3, HTRA1 inh 3, DDE Tn6 FP inh 6 and Tn7 DDE FP -2.
Cc1nn(-c2ccccc2)cc1C(c1c(N)[nH]c(=S)[nH]c1=O)c1c(N)[nH]c(=S)[nH]c1=O was read as TCR CD3 inh 5, mABHD4 FP -3, HTRA1 inh -6, DDE Tn6 FP inh 15*, Tn7 DDE FP 1, Tn6 DDE ctr -7 and DDE Tn6 confirm -28.
Cc1cc2ccccc2cc1CN1CCCCC1 was read as TCR CD3 inh 2, mABHD4 FP -2, HTRA1 inh 4, DDE Tn6 FP inh 16*, Tn7 DDE FP 5, Tn6 DDE ctr -4 and DDE Tn6 confirm -4.
